From ChEMBL document CHEMBL1123960, “Thyroid hormone analogues. Synthesis of 3'-substituted 3,5-diiodo-L-thyronines and quantitative structure-activity studies of in vitro and in vivo thyromimetic activities in rat liver and heart” (J Med Chem, 1988)
Calls of active or inactive are those of the source. The rule behind the calls is not given here.

How the values were obtained:
[1] = pKa for compound was evaluated; format: physicochemical
[2] = target: T1, Thyroid hormone receptor beta (Rattus norvegicus) (UniProt P18113); assay: Thyromimetic activity (induction of GPDH) in rat heart expressed as percentage of ratio of the ED50 for T3; F= Full agonist; format: functional, tissue-based; conditions: filed as agonist
T1 sequence (whole entry): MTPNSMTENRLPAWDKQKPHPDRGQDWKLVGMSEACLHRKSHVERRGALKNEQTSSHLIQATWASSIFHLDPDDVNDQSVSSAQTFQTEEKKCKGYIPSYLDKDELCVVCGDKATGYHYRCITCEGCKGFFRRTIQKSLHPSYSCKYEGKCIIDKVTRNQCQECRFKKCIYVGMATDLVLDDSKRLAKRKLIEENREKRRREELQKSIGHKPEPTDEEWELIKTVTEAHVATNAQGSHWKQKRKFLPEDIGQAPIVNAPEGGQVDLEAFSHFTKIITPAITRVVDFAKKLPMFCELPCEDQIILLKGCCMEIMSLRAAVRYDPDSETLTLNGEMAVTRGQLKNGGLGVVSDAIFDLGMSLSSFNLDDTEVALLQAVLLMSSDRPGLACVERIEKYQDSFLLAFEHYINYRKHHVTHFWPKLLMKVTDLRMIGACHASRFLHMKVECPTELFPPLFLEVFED
In short: (§1)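 Hypothyroid rats received a single intramuscular injection in 0.15 M NaCl/0.01 M NaOH vehicle (1 mL/kg), up to 50 mg/kg. Mitochondrial GPDH activity was measured in the organ 48 h later. Dose-response curves were fitted to a hyperbola by nonlinear fitting to give ED50, and rel ED50 = (ED50 T3 / ED50 compound) × 100. Where the maximum was below T3's, the percent of maximal response at 50 mg/kg was calculated.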

[3] = target: T1, Thyroid hormone receptor beta (Rattus norvegicus); assay: Thyromimetic activity (induction of GPDH) in rat liver expressed as percentage of ratio of the ED50 for T3; F= Full agonist; format: functional; conditions: filed as agonist; in short: as §1
[4] = target: T1, Thyroid hormone receptor beta (Rattus norvegicus); assay: Thyromimetic activity (induction of GPDH) in rat heart expressed as percentage of ratio of the ED50 for T3; I= Inactive; format: functional, tissue-based; in short: as §1
Rattus norvegicus [5] = assay: Relative in vivo thyromimetic potency (GPDH induction) in rat heart, expressed as percent ratio of ED50 for T3 to that of compound; F= Full agonist; conditions: filed as agonist
Rattus norvegicus [6] = species: Rattus norvegicus; assay: Thyromimetic activity (induction of GPDH) in rat liver expressed as percentage of ratio of the ED50 for T3 to that of the test compound; I= Inactive; format: functional, organism-based; in short: as §1
Rattus norvegicus [7] = species: Rattus norvegicus; assay: Thyromimetic activity (induction of GPDH) in rat liver expressed as percentage of ratio of the ED50 for T3 to that of the test compound; Full agonist; format: functional, organism-based; conditions: filed as agonist; in short: as §1
Rattus norvegicus [8] = species: Rattus norvegicus; assay: Thyromimetic activity (induction of GPDH) in rat heart expressed as percentage of ratio of the ED50 for T3 to that of the test compound; Full agonist; format: functional, organism-based; conditions: filed as agonist; in short: as §1
Rattus norvegicus [9] = species: Rattus norvegicus; assay: Thyromimetic activity (induction of GPDH) in rat heart expressed as percentage of ratio of the ED50 for T3 to that of the test compound; LM= Low maximum response; format: functional, organism-based; conditions: filed as partial agonist; in short: as §1

## CC(C)(C)c1cc(Oc2c(I)cc(CC(N)C(=O)O)cc2I)ccc1O (stereo unspecified)
[1]
  pKa: 10.6

## CCCCc1cc(Oc2c(I)cc(CC(N)C(=O)O)cc2I)ccc1O (stereo unspecified)
[2]
  Relative ED50: Agonist

## CCCCOCc1cc(Oc2c(I)cc(CC(N)C(=O)O)cc2I)ccc1O (stereo unspecified)
[3]
  Relative ED50: Agonist
[2]
  Relative ED50: Agonist

## NCCc1cc(Oc2c(I)cc(CC(N)C(=O)O)cc2I)ccc1O (stereo unspecified)
[4]
  Relative ED50: inactive

## NC(Cc1cc(I)c(Oc2ccc(O)c(-c3ccccc3)c2)c(I)c1)C(=O)O (stereo unspecified)
[1]
  pKa: 10

## CCC(C)c1cc(Oc2c(I)cc(CC(N)C(=O)O)cc2I)ccc1O (stereo unspecified)
[3]
  Relative ED50: Agonist
[2]
  Relative ED50: Agonist

## NC(Cc1cc(I)c(Oc2ccc(O)c(F)c2)c(I)c1)C(=O)O (stereo unspecified)
Rattus norvegicus [5]
  Relative ED50: Agonist
[1]
  pKa: 8.73
[3]
  Relative ED50: Agonist

## C=CCc1cc(Oc2c(I)cc(CC(N)C(=O)O)cc2I)ccc1O (stereo unspecified)
[1]
  pKa: 10.3

## NC(Cc1cc(I)c(Oc2ccc(O)c(CO)c2)c(I)c1)C(=O)O (stereo unspecified)
[1]
  pKa: 9.92

## CC(C)c1cc(Oc2c(I)cc(CC(N)C(=O)O)cc2I)ccc1O (stereo unspecified)
[1]
  pKa: 10.5

## NC(Cc1cc(I)c(Oc2ccc(O)c(C(=O)O)c2)c(I)c1)C(=O)O (stereo unspecified)
[4]
  Relative ED50: inactive
Rattus norvegicus [6]
  Relative ED50: inactive

## NC(Cc1cc(I)c(Oc2ccc(O)c(Cc3ccccc3)c2)c(I)c1)C(=O)O (stereo unspecified)
[1]
  pKa: 10.1

## NC(Cc1cc(I)c(Oc2ccc(O)c(Cl)c2)c(I)c1)C(=O)O (stereo unspecified)
[1]
  pKa: 8.56

## CCC(=O)c1cc(Oc2c(I)cc(CC(N)C(=O)O)cc2I)ccc1O (stereo unspecified)
Rattus norvegicus [7]
  Relative ED50: Agonist

## Cc1cc(Oc2c(I)cc(CC(N)C(=O)O)cc2I)ccc1O (stereo unspecified)
[1]
  pKa: 10.3

## N[C@@H](Cc1cc(I)c(Oc2ccc(O)cc2)c(I)c1)C(=O)O
[1]
  pKa: 9.99

## NC(Cc1cc(I)c(Oc2ccc(O)c(C=O)c2)c(I)c1)C(=O)O (stereo unspecified)
[1]
  pKa: 8.37
Rattus norvegicus [8]
  Relative ED50: Agonist

## CC(=O)c1cc(Oc2c(I)cc(CC(N)C(=O)O)cc2I)ccc1O (stereo unspecified)
[1]
  pKa: 10.1

## NC(Cc1cc(I)c(Oc2ccc(O)c(CCCCO)c2)c(I)c1)C(=O)O (stereo unspecified)
Rattus norvegicus [9]
  Relative ED50: Partial agonist

## COCc1cc(Oc2c(I)cc(CC(N)C(=O)O)cc2I)ccc1O (stereo unspecified)
[1]
  pKa: 9.85
[2]
  Relative ED50: Agonist

## NC(Cc1cc(I)c(Oc2ccc(O)c([N+](=O)[O-])c2)c(I)c1)C(=O)O (stereo unspecified)
[1]
  pKa: 7.23
[2]
  Relative ED50: Agonist

## COCCCCc1cc(Oc2c(I)cc(CC(N)C(=O)O)cc2I)ccc1O (stereo unspecified)
[2]
  Relative ED50: Agonist

## CCCC(=O)NCc1cc(Oc2c(I)cc(CC(N)C(=O)O)cc2I)ccc1O (stereo unspecified)
[4]
  Relative ED50: inactive
Rattus norvegicus [6]
  Relative ED50: inactive

## NCc1cc(Oc2c(I)cc(CC(N)C(=O)O)cc2I)ccc1O (stereo unspecified)
[4]
  Relative ED50: inactive
Rattus norvegicus [6]
  Relative ED50: inactive

## N[C@@H](Cc1cc(I)c(Oc2ccc(O)c(I)c2)c(I)c1)C(=O)O [LIOTHYRONINE]
[1]
  pKa: 8.51

## NC(Cc1cc(I)c(Oc2ccc(O)c(C3CCCCC3)c2)c(I)c1)C(=O)O (stereo unspecified)
[3]
  Relative ED50: Agonist

## NC(Cc1cc(I)c(Oc2ccc(O)c(Br)c2)c(I)c1)C(=O)O (stereo unspecified)
[1]
  pKa: 8.45

## CC(=O)NCCCc1cc(Oc2c(I)cc(CC(N)C(=O)O)cc2I)ccc1O (stereo unspecified)
[4]
  Relative ED50: inactive

## NC(Cc1cc(I)c(Oc2ccc(O)c(O)c2)c(I)c1)C(=O)O (stereo unspecified)
[1]
  pKa: 9.34

## CCCCSCc1cc(Oc2c(I)cc(CC(N)C(=O)O)cc2I)ccc1O (stereo unspecified)
[3]
  Relative ED50: Agonist

## CC(C)Cc1cc(Oc2c(I)cc(CC(N)C(=O)O)cc2I)ccc1O (stereo unspecified)
[3]
  Relative ED50: Agonist
[2]
  Relative ED50: Agonist

## NC(Cc1cc(I)c(Oc2ccc(O)c(CC3CCCCC3)c2)c(I)c1)C(=O)O (stereo unspecified)
[3]
  Relative ED50: Agonist
[2]
  Relative ED50: Agonist

## CCC(=O)NCCc1cc(Oc2c(I)cc(CC(N)C(=O)O)cc2I)ccc1O (stereo unspecified)
[4]
  Relative ED50: inactive

## CCOCCCc1cc(Oc2c(I)cc(CC(N)C(=O)O)cc2I)ccc1O (stereo unspecified)
[3]
  Relative ED50: Agonist
